Experiments:
PBRM1 = PBRM1 (Homo sapiens, UniProt Q86U86); assay: Protein degradation assay, PBRM1 in NCI-H1568 cells; assay type: cell-based; details: read-out: DC50 PBRM1, 18 h
Procedure, shortened: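 Cells seeded at 20000/well in 24-well plates and held overnight at 37 °C. Test compound added from DMSO stock (DMSO normalised), 18 h at 37 °C. Lysed 30 min on ice in 1% Triton, 350 mM KCl, 10 mM Tris pH 7.4, 10 mM DTT, benzonase, protease/phosphatase inhibitors. Target protein quantified by WES capillary electrophoresis, normalised to GAPDH. Two independent experiments.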

[1] = Caco-2 permeability assay; assay type: in vitro ADME; details: human, Caco-2, pH 7.2
SK-MEL-5 cells [2] = assay: Proliferation assay; assay type: cell-based; details: Homo sapiens, SK-MEL-5, 168 h, read-out: anti-proliferative IC50, SK-MEL-5
SMARCA2^BD = SMARCA2^BD (Homo sapiens, UniProt P51531); assay type: binding
SMARCA2 = SMARCA2 (Homo sapiens, UniProt P51531); assay: Protein degradation assay; assay type: cell-based; details: MV-4-11 cells, 1 µM compound
SK-MEL-5 cells [3] = assay: Real-time apoptosis measurement; assay type: cell-based, human; details: SK-MEL-5, 0.3 µM, comparable to doxorubicin (1 µM)
NCI-H1703 cells = assay: Proliferation assay; assay type: cell-based, human; details: SMARCA2/4 null cell line, 7 days
MV-4-11 cells = assay: Proliferation assay; assay type: cell-based, human; details: read-out: anti-proliferative IC50, MV-4-11; cell viability after 7 days
[4] = test system: proteome of MV-4-11 cells; assay: TMT labelling mass spectrometry proteomics in MV-4-11 cells; assay type: cell-based, human; details: 333 nM, 8 h
[5] = test system: panel of cancer cell lines; assay: Proliferation of a panel of cancer cell lines; assay type: cell-based, human; details: all cell lines tested
SMARCA4 = SMARCA4 (Homo sapiens, UniProt P51532); assay: Protein degradation assay; assay type: cell-based; details: MV-4-11 cells, 1 µM compound
[6] = test system: VHL-ElonginC-ElonginB (VCB) complex; assay: Isothermal titration calorimetry; assay type: binding, human; details: ITC, VCB ± SMARCA2^BD

PBRM1, sequence (Q86U86 whole entry): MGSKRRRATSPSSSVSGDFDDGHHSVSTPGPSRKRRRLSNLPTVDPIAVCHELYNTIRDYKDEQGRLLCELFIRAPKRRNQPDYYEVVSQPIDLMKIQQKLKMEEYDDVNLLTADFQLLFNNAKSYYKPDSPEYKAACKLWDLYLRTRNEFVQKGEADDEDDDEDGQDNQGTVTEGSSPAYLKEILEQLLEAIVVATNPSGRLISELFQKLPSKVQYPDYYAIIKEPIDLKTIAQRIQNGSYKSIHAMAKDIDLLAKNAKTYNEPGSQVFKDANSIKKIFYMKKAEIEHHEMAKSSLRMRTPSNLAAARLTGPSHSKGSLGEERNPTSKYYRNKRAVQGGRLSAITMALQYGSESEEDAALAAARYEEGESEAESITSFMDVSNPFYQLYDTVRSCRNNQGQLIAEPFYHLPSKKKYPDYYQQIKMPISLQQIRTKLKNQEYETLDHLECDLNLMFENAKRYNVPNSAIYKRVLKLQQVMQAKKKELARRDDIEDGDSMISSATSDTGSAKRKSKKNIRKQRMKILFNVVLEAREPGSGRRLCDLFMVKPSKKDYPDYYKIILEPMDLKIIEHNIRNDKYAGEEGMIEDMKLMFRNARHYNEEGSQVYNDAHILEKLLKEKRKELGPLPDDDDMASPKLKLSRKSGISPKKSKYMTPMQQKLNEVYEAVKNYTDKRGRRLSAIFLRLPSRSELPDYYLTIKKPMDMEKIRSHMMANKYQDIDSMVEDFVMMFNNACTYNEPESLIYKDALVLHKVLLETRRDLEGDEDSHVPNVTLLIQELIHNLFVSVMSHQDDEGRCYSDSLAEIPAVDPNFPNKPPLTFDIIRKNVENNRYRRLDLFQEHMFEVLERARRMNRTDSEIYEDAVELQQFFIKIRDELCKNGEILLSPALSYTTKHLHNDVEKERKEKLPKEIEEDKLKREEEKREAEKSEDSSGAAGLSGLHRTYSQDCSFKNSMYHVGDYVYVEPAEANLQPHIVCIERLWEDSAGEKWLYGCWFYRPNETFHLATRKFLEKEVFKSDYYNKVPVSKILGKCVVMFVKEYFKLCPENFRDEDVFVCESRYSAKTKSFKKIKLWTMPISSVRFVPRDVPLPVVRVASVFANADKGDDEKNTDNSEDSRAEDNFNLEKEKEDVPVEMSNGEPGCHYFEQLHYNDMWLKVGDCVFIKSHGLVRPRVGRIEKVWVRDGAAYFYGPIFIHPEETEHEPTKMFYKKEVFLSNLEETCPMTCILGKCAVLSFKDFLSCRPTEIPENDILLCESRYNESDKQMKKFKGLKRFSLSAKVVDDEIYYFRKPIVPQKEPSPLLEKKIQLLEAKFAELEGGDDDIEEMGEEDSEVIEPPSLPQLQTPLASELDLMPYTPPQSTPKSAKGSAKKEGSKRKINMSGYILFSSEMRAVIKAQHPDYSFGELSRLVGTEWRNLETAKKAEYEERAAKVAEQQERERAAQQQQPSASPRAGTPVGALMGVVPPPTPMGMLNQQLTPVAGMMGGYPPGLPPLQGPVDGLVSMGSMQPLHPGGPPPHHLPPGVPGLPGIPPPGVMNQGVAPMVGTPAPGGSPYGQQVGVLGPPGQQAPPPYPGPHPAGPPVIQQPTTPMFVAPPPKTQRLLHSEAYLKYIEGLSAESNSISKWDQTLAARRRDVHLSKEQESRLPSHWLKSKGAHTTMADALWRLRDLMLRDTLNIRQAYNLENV
SMARCA4, sequence (P51532 whole entry): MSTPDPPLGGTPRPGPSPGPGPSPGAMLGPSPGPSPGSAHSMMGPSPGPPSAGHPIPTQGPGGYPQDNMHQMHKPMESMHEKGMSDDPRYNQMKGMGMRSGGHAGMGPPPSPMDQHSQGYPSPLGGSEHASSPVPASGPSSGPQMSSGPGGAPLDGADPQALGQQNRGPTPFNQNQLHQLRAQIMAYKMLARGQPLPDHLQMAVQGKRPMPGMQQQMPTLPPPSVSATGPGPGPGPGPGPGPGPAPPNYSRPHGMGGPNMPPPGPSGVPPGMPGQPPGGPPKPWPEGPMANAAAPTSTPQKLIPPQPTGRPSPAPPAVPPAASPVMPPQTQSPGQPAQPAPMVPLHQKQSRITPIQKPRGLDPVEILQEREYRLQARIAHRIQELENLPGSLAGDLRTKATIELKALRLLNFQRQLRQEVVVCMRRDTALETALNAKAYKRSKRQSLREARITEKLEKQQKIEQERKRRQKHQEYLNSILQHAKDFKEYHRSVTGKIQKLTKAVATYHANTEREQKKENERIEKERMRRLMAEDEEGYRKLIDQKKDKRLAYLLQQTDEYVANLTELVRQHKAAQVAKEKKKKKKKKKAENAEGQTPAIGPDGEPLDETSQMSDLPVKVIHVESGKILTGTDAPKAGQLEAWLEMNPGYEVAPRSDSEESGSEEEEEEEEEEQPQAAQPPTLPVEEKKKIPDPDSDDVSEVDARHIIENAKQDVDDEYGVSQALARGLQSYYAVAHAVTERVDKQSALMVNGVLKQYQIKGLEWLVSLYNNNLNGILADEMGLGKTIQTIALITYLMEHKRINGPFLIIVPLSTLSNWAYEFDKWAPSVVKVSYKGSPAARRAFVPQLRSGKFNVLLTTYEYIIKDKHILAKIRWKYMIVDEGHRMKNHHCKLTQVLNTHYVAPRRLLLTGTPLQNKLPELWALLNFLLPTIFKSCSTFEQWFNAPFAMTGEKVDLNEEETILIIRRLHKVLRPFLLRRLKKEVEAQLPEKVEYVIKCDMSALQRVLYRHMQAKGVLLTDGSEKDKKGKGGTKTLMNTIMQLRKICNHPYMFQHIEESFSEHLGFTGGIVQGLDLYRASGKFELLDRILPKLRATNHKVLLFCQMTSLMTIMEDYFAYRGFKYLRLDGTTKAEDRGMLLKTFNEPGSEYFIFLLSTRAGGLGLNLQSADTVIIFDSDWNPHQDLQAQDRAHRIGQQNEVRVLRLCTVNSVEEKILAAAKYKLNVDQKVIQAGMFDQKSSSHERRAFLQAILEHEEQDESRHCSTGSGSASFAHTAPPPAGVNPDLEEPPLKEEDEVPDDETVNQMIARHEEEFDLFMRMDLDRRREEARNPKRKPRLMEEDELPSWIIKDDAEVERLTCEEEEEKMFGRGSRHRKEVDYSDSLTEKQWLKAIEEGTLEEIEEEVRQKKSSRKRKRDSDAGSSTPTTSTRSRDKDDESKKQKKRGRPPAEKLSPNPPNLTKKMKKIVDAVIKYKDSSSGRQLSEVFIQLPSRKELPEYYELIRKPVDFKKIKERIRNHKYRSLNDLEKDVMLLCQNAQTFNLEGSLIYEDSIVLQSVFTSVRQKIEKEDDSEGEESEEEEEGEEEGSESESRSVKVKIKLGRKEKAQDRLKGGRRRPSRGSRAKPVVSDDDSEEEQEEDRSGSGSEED

DC50 (PBRM1) [µM] | efflux ratio [1] | IC50 (SK-MEL-5 cells [2]) [µM] | IC50 (SMARCA2^BD) [µM] | time to half maximal degradation of SMARCA2 (SMARCA2) [h] | IC50 (MV-4-11 cells) [µM] | time to half maximal degradation of SMARCA4 (SMARCA4) [h] | Papp B→A at 2 h [1] [nm/s] | cooperativity α (binary KD/ternary KD) [6] | Compound | caspase activity / apoptosis (SK-MEL-5 cells [3]) | anti-proliferative effect in NCI-H1703 (NCI-H1703 cells) | effect on cellular proteome [4] | anti-proliferative effect across cell lines tested [5]
0.0156 | 1.7 | 0.077 | 0.77 | < 2 | 0.029 | < 2 |  |  | Cc1ncsc1-c1ccc(CNC(=O)[C@@H]2C[C@@H](O)CN2C(=O)[C@@H](NC(=O)C2(F)CC2)C(C)(C)C)c(OCCOc2ccc(CN3CCN(c4cc(-c5ccccc5O)nnc4N)CC3)cc2)c1 [ACBI1, (2S,4R)-N-(2-(2-(4-((4-(3-amino-6-(2-hydroxyphenyl)pyridazin-4-yl)piperazin-1-yl)methyl)phenoxy)ethoxy)-4-(4-methylthiazol-5-yl)benzyl)-1-((S)-2-(1-fluorocyclopropane-1-carboxamido)-3,3-dimethylbutanoyl)-4-hydroxypyrrolidine-2-carboxamide] | increased caspase activity | no anti-proliferative effects | significant knockdown of SMARCA2, SMARCA4 and PBRM1 with minimal down-regulation of other proteins across the proteome | potent anti-proliferative effects
 |  |  |  |  |  |  | 207 | 4.8 | Cc1ncsc1-c1ccc(CNC(=O)[C@@H]2C[C@@H](O)CN2C(=O)[C@@H](NC(=O)C2(F)CC2)C(C)(C)C)c(OCCOCCOCCN2CCN(c3cc(-c4ccccc4O)nnc3N)CC2)c1 [PROTAC 1, (2S,4R)-N-(2-(2-(2-(2-(4-(3-amino-6-(2-hydroxyphenyl)pyridazin-4-yl)piperazin-1-yl)ethoxy)ethoxy)ethoxy)-4-(4-methylthiazol-5-yl)benzyl)-1-((S)-2-(1-fluorocyclopropane-1-carboxamido)-3,3-dimethylbutanoyl)-4-hydroxypyrrolidine-2-carboxamide] |  |  |  | 
 |  | > 10 |  |  |  |  |  |  | Cc1ncsc1-c1ccc(CNC(=O)[C@@H]2C[C@H](O)CN2C(=O)[C@@H](NC(=O)C2(F)CC2)C(C)(C)C)c(OCCOc2ccc(CN3CCN(c4cc(-c5ccccc5O)nnc4N)CC3)cc2)c1 [cis-ACBI1, (2S,4S)-N-(2-(2-(4-((4-(3-amino-6-(2-hydroxyphenyl)pyridazin-4-yl)piperazin-1-yl)methyl)phenoxy)ethoxy)-4-(4-methylthiazol-5-yl)benzyl)-1-((S)-2-(1-fluorocyclopropane-1-carboxamido)-3,3-dimethylbutanoyl)-4-hydroxypyrrolidine-2-carboxamide] |  | no anti-proliferative effects |  | 

Source: PMC6600871 (Nature chemical biology, 2019)
